# Data taken from ChEMBL document CHEMBL3352038, “Discovery of cytotoxic dolastatin 10 analogues with N-terminal modifications” (J Med Chem, 2014).
# Non-standard residues stand in square brackets, D forms with d. Residues, ends and D or L forms follow the SMILES beside them. *: point of attachment. Dolaproine = CO[C@@H]([C@@H]1CCCN1)[C@@H](C)C(=O)O; Dil = CC[C@H](C)[C@H](NC)[C@@H](CC(=O)O)OC; Doe = c1ccc(C[C@H](N*)c2nccs2)cc1; X1 = C[C@@H](N*)[C@@H](O)c1ccccc1; NMeV = CN[C@H](C(=O)O)C(C)C; NMeA = CN[C@@H](C)C(=O)O; NMeAib = CNC(C)(C)C(=O)O; Ac5c = NC1(C(=O)O)CCCC1; Ac3c = NC1(C(=O)O)CC1; Aib = CC(C)(N)C(=O)O; Sar = CNCC(=O)O
# How the values were obtained:
# BT-474 = test: Cytotoxicity against human BT474 cells assessed as cell viability incubated fore 4 days by MTS assay; assay type: functional; details: BT-474, 96 h
# In short: (§1)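 Cells seeded at low density in 96-well plates, dosed next day with 3-fold serial dilutions at 10 concentrations in duplicate. Incubated 4 days at 37C/5% CO2. Viability read by MTS reagent (1.5 h), absorbance at 490 nm. Four-parameter logistic fit. Reported as arithmetic mean GI50 (nM) with standard deviation over n individual runs, each run a duplicate readout.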
# MDA-MB-361 = test: Cytotoxicity against human MDA-MB-361 cells assessed as cell viability incubated fore 4 days by MTS assay; assay type: functional; details: MDA-MB-361, 96 h; in short: as §1
# NCI-N87 = test: Cytotoxicity against human NCI-N87 cells assessed as cell viability incubated fore 4 days by MTS assay; assay type: functional; details: NCI-N87, 96 h; in short: as §1
# [1] = AUCt in Han Wistar rat at 20 ug/kg, iv by LC-MS/MS analysis; assay type: ADME, organism-based; details: plasma, 0.02 mg/kg
# In short: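 Male Wistar Han rats (n = 3) received a single IV dose of 20 µg/kg. Serum/plasma concentrations were measured by LC-MS/MS. AUCt was taken from time zero to the last measurable concentration. Values are reported as mean ±.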
# [2] = Volume of distribution at steady state in Han Wistar rat at 20 ug/kg, iv by LC-MS/MS analysis; assay type: ADME, organism-based; details: in vivo, 0.02 mg/kg, read-out: Vdss
# In short: (§2)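 Male Wistar Han rats (n = 3), single IV dose of 20 µg/kg. Plasma levels by LC-MS/MS. Cmax, Tmax, AUCt (zero to last measurable concentration), systemic serum clearance, Vss and terminal t1/2 given as mean ± spread.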
# [3] = Half life in Han Wistar rat at 20 ug/kg, iv by LC-MS/MS analysis; assay type: ADME, organism-based; details: in vivo, 0.02 mg/kg; in short: as §2
# [4] = Clearance in Han Wistar rat at 20 ug/kg, iv by LC-MS/MS analysis; assay type: ADME, organism-based; details: in vivo, 0.02 mg/kg; in short: as §2
# [5] = Fraction unbound in monkey plasma at 0.1 uM; assay type: ADME, cell-free, Macaca mulatta; details: rhesus monkey
# In short: (§3)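 Plasma protein binding measured at 0.1 uM in monkey, rat and human plasma. Reported as fraction unbound.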
# [6] = Fraction unbound in rat plasma at 0.1 uM; assay type: ADME, cell-free; in short: as §3
# [7] = Fraction unbound in human plasma at 0.1 uM; assay type: ADME, cell-free; in short: as §3
# [8] = Drug recovery in Han Wistar rat urine at 36 ug/kg, iv bolus dose; assay type: ADME, organism-based; details: 0.036 mg/kg, read-out: Drug recovery
# In short: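 Single IV bolus of 36 µg/kg. Fraction of dose recovered in urine (Wistar Han rats, n = 3) and in bile (Sprague-Dawley rats, n = 3).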
# [9] = Drug recovery in Han Wistar rat bile at 36 ug/kg, iv bolus dose; assay type: ADME, organism-based; details: 0.036 mg/kg, read-out: Drug recovery
# [10] = Drug metabolism in human liver S9 fraction assessed as formation of NADPH-dependent oxidative metabolites; assay type: ADME, subcellular
# [11] = Drug metabolism in rat liver S9 fraction assessed as formation of NADPH-dependent oxidative metabolites; assay type: ADME, subcellular
# [12] = Drug metabolism in monkey liver S9 fraction assessed as formation of NADPH-dependent oxidative metabolites; assay type: ADME, subcellular, Macaca mulatta; details: rhesus monkey
# [13] = Drug metabolism in human liver S9 fraction assessed as formation of amide hydrolysis products; assay type: ADME, subcellular
# [14] = Drug metabolism in rat liver S9 fraction assessed as formation of amide hydrolysis products; assay type: ADME, subcellular
# [15] = Drug metabolism in monkey liver S9 fraction assessed as formation of amide hydrolysis products; assay type: ADME, subcellular, Macaca mulatta; details: rhesus monkey
# [16] = Drug metabolism in human liver S9 fraction assessed as formation of glucuronide conjugates; assay type: ADME, subcellular
# [17] = Drug metabolism in rat liver S9 fraction assessed as formation of glucuronide conjugates; assay type: ADME, subcellular
# [18] = Drug metabolism in monkey liver S9 fraction assessed as formation of glucuronide conjugates; assay type: ADME, subcellular, Macaca mulatta; details: rhesus monkey
# Cytochrome P450 3A4 = Cytochrome P450 3A4 (Homo sapiens, UniProt P08684); test: Drug metabolism assessed as human recombinant CYP3A4-mediated hydroxylation occurring on N-terminus; assay type: ADME; details: recombinant enzyme
# Cytochrome P450 3A4, sequence (P08684 whole entry): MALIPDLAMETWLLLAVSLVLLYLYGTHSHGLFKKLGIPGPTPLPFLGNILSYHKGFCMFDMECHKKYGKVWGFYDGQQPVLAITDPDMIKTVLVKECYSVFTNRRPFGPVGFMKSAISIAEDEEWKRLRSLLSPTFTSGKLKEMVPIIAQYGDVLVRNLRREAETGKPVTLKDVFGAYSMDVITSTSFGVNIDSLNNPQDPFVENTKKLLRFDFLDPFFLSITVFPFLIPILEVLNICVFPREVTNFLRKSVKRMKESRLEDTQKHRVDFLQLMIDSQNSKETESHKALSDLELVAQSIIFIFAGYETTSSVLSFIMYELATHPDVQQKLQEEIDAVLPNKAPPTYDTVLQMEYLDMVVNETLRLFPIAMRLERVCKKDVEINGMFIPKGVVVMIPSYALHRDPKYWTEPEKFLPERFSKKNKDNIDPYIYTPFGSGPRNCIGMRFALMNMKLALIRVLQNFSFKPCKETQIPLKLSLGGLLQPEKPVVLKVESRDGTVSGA
# [19] = Apparent intrinsic clearance in human liver microsomes at 1 uM; assay type: ADME; details: read-out: CLH(app)
# In short: (§4)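 Apparent intrinsic clearance measured at 1 μM substrate in human liver microsomes (μl/min/mg) and in human hepatocytes (μl/min/million cells).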
# Hepatocyte = test: Apparent intrinsic clearance in human liver hepatocytes at 1 uM; assay type: ADME, cell-based; in short: as §4
# [20] = Cmax in Han Wistar rat at 20 ug/kg, iv by LC-MS/MS analysis; assay type: ADME, organism-based; design: dose 20 ug/kg, route intravenous; details: in vivo, 0.02 mg/kg; in short: as §2
# [21] = Tmax in Han Wistar rat at 20 ug/kg, iv by LC-MS/MS analysis; assay type: ADME, organism-based; details: in vivo, 0.02 mg/kg; in short: as §2
smiles,measurement,setting,value
CC[C@H](C)[C@@H]([C@@H](CC(=O)N1CCC[C@H]1[C@H](OC)[C@@H](C)C(=O)N[C@@H](Cc1ccccc1)c1nccs1)OC)N(C)C(=O)[C@@H](NC(=O)C(C)(C)CN)C(C)C,GI50,BT-474,0.25 nM
same,GI50,MDA-MB-361,0.81 nM
same,GI50,NCI-N87,1.4 nM
CC[C@H](C)[C@@H]([C@@H](CC(=O)N1CCC[C@H]1[C@H](OC)[C@@H](C)C(=O)N[C@@H](Cc1ccccc1)c1nccs1)OC)N(C)C(=O)[C@@H](NC(=O)C(C)(C)CNC)C(C)C,GI50,BT-474,0.25 nM
same,GI50,MDA-MB-361,0.41 nM
same,GI50,NCI-N87,1.1 nM
CC[C@H](C)[C@@H]([C@@H](CC(=O)N1CCC[C@H]1[C@H](OC)[C@@H](C)C(=O)N[C@@H](Cc1ccccc1)c1nccs1)OC)N(C)C(=O)[C@@H](NC(=O)[C@]1(C)CCCN1)C(C)C,GI50,BT-474,0.14 nM
same,GI50,MDA-MB-361,0.2 nM
same,GI50,NCI-N87,0.15 nM
CC[C@H](C)[C@@H]([C@@H](CC(=O)N1CCC[C@H]1[C@H](OC)[C@@H](C)C(=O)N[C@@H](Cc1ccccc1)c1nccs1)OC)N(C)C(=O)[C@@H](NC(=O)[C@@]1(C)CCCN1)C(C)C,GI50,BT-474,0.11 nM
same,GI50,MDA-MB-361,0.21 nM
same,GI50,NCI-N87,0.36 nM
CC[C@H](C)[C@@H]([C@@H](CC(=O)N1CCC[C@H]1[C@H](OC)[C@@H](C)C(=O)N[C@@H](Cc1ccccc1)c1nccs1)OC)N(C)C(=O)[C@@H](NC(=O)[C@]1(F)CCNC1)C(C)C,GI50,BT-474,0.16 nM
same,GI50,MDA-MB-361,0.25 nM
same,GI50,NCI-N87,0.59 nM
CC[C@H](C)[C@@H]([C@@H](CC(=O)N1CCC[C@H]1[C@H](OC)[C@@H](C)C(=O)N[C@@H](Cc1ccccc1)c1nccs1)OC)N(C)C(=O)[C@@H](NC(=O)[C@@]1(F)CCNC1)C(C)C,GI50,BT-474,0.29 nM
same,GI50,MDA-MB-361,0.6 nM
same,GI50,NCI-N87,1.1 nM
CC[C@H](C)[C@@H]([C@@H](CC(=O)N1CCC[C@H]1[C@H](OC)[C@@H](C)C(=O)N[C@@H](Cc1ccccc1)c1nccs1)OC)N(C)C(=O)[C@@H](NC(=O)[C@]1(C)CCCCN1)C(C)C,GI50,BT-474,0.16 nM
same,GI50,MDA-MB-361,0.2 nM
same,GI50,NCI-N87,0.25 nM
CC[C@H](C)[C@@H]([C@@H](CC(=O)N1CCC[C@H]1[C@H](OC)[C@@H](C)C(=O)N[C@@H](Cc1ccccc1)c1nccs1)OC)N(C)C(=O)[C@@H](NC(=O)[C@@]1(C)CCCCN1)C(C)C,GI50,BT-474,0.35 nM
same,GI50,MDA-MB-361,0.4 nM
same,GI50,NCI-N87,0.52 nM
CC[C@H](C)[C@@H]([C@@H](CC(=O)N1CCC[C@H]1[C@H](OC)[C@@H](C)C(=O)N[C@@H](Cc1ccccc1)c1nccs1)OC)N(C)C(=O)[C@@H](NC(=O)[C@@H](N)C(C)C)C(C)C (H-VV[Dil][Dolaproine]-Doe),GI50,BT-474,5.3 nM
same,GI50,MDA-MB-361,9 nM
same,GI50,NCI-N87,10 nM
CC[C@H](C)[C@@H]([C@@H](CC(=O)N1CCC[C@H]1[C@H](OC)[C@@H](C)C(=O)N[C@@H](Cc1ccccc1)c1nccs1)OC)N(C)C(=O)[C@@H](NC(=O)C1(N)CC1)C(C)C (H-[Ac3c]V[Dil][Dolaproine]-Doe),GI50,BT-474,2.9 nM
same,GI50,MDA-MB-361,5.6 nM
same,GI50,NCI-N87,6.4 nM
CC[C@H](C)[C@@H]([C@@H](CC(=O)N1CCC[C@H]1[C@H](OC)[C@@H](C)C(=O)N[C@@H](Cc1ccccc1)c1nccs1)OC)N(C)C(=O)[C@@H](NC(=O)C1(N)CCCC1)C(C)C (H-[Ac5c]V[Dil][Dolaproine]-Doe),GI50,BT-474,0.28 nM
same,GI50,MDA-MB-361,0.35 nM
same,GI50,NCI-N87,0.33 nM
CC[C@H](C)[C@@H]([C@@H](CC(=O)N1CCC[C@H]1[C@H](OC)[C@@H](C)C(=O)N[C@@H](Cc1ccccc1)c1nccs1)OC)N(C)C(=O)[C@@H](NC(=O)C(C)(C)N)C(C)C (H-[Aib]V[Dil][Dolaproine]-Doe),AUC(0-t),[1],4.51 ng·h/mL
same,Vd,[2],14.7 L/kg
same,half-life,[3],5.85 h
same,clearance,[4],70 mL/min/kg
same,fraction unbound at 0.1 µM,[5],0.24
same,fraction unbound at 0.1 µM,[6],0.1
same,fraction unbound at 0.1 µM,[7],0.07
same,dose excreted,[8],8%
same,dose excreted,[9],4%
same,Drug metabolism,[10],metabolite_detected
same,Drug metabolism,[11],metabolite_detected
same,Drug metabolism,[12],metabolite_detected
same,Drug metabolism,[13],metabolite_notdetected
same,Drug metabolism,[14],metabolite_notdetected
same,Drug metabolism,[15],metabolite_notdetected
same,Drug metabolism,[16],metabolite_notdetected
same,Drug metabolism,[17],metabolite_notdetected
same,Drug metabolism,[18],metabolite_notdetected
same,Drug metabolism,Cytochrome P450 3A4,metabolite_detected
same,GI50,BT-474,0.26 nM
same,GI50,MDA-MB-361,0.19 nM
same,GI50,NCI-N87,0.27 nM
same,microsomal CLint at 1 µM,[19],84 µL/min/mg
same,CLH(app),Hepatocyte,21 µL/min/mg
same,Cmax,[20],19.4 ng/mL
same,Tmax,[21],8.4 min
CC[C@H](C)[C@@H]([C@@H](CC(=O)N1CCC[C@H]1[C@H](OC)[C@@H](C)C(=O)N[C@@H](Cc1ccccc1)c1nccs1)OC)N(C)C(=O)[C@@H](NC(=O)[C@H](C)NC)C(C)C (H-[NMeA]V[Dil][Dolaproine]-Doe),GI50,BT-474,0.23 nM
same,GI50,MDA-MB-361,0.25 nM
same,GI50,NCI-N87,0.42 nM
CC[C@H](C)[C@@H]([C@@H](CC(=O)N1CCC[C@H]1[C@H](OC)[C@@H](C)C(=O)N[C@@H](Cc1ccccc1)c1nccs1)OC)N(C)C(=O)[C@@H](NC(=O)C(C)(C)NC)C(C)C (H-[NMeAib]V[Dil][Dolaproine]-Doe),GI50,BT-474,0.045 nM
same,GI50,MDA-MB-361,0.076 nM
same,GI50,NCI-N87,0.12 nM
CC[C@H](C)[C@@H]([C@@H](CC(=O)N1CCC[C@H]1[C@H](OC)[C@@H](C)C(=O)N[C@@H](Cc1ccccc1)c1nccs1)OC)N(C)C(=O)[C@@H](NC(=O)[C@@H](NC)C(C)C)C(C)C (H-[NMeV]V[Dil][Dolaproine]-Doe),GI50,BT-474,0.12 nM
same,GI50,MDA-MB-361,0.09 nM
same,GI50,NCI-N87,0.3 nM
same,microsomal CLint at 1 µM,[19],48 µL/min/mg
same,CLH(app),Hepatocyte,11 µL/min/mg
CC[C@H](C)[C@@H]([C@@H](CC(=O)N1CCC[C@H]1[C@H](OC)[C@@H](C)C(=O)N[C@H](C)[C@@H](O)c1ccccc1)OC)N(C)C(=O)[C@@H](NC(=O)[C@@H](NC)C(C)C)C(C)C (H-[NMeV]V[Dil][Dolaproine]-X1),GI50,BT-474,0.22 nM
same,GI50,MDA-MB-361,0.49 nM
same,GI50,NCI-N87,0.54 nM
same,microsomal CLint at 1 µM,[19],24 µL/min/mg
same,CLH(app),Hepatocyte,3 µL/min/mg
CC[C@H](C)[C@@H]([C@@H](CC(=O)N1CCC[C@H]1[C@H](OC)[C@@H](C)C(=O)N[C@@H](Cc1ccccc1)c1nccs1)OC)N(C)C(=O)[C@@H](NC(=O)CNC)C(C)C (H-[Sar]V[Dil][Dolaproine]-Doe),GI50,BT-474,0.49 nM
same,GI50,MDA-MB-361,0.69 nM
same,GI50,NCI-N87,1.2 nM
